Bioassay records from PubChem BioAssay.
MrgX1 PAM = allosterically activates human MrgX1 receptor signaling. Q96LB2. MrgX1-HEK293, Fluo-4 calcium flux, FDSS; active compounds read high. B-score at 10 µM. 0.63% of 310,000 active;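 active = plate-corrected calcium response at least 3 library SD above typical, normal starting fluorescence, not activating the receptor alone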;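 note: compound read alongside a low EC10 to EC30 dose of BAM8-22 agonist; peak minus trough fluorescence over baseline measured at the second addition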
Target sequence (Q96LB2 whole entry, looked up): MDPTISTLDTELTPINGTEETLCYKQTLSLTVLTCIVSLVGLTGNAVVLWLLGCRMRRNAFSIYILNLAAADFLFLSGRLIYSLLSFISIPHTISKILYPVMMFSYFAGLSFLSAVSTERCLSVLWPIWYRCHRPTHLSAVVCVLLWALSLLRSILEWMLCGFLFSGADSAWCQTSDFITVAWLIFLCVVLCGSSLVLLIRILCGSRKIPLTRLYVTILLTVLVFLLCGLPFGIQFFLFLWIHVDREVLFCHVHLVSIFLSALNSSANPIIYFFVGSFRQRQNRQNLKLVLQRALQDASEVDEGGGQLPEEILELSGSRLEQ
MrgX1 ag = human MrgX1 receptor agonism, primary screen; Q96LB2; MrgX1-HEK293 cells, Fluo-4 calcium fluorescence, agonist mode; active compounds read high; B-score at 10 µM; 0.44% of 310,000 active;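 active = calcium response B-score plate-corrected fluorescence ratio at least 3 library SD, with starting fluorescence B-score inside 5 SD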
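Assay system: stable human MrgX1 HEK293 cell line. Quantity: 15,000 cells per well. Schedule: cells plated overnight, dye loaded 0.5 h 37 °C, 0.5 h room temperature. Detection: Fluo-4 NW calcium-flux fluorescence, kinetic read. Read-out basis: peak-minus-minimum fluorescence over baseline, converted to B scores. Control set: positive and negative control wells on each plate.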
MrgX1 antag = antagonists of human MrgX1 receptor. Q96LB2. MRGX1-HEK293 calcium flux, Fluo-4, BAM8-22 antagonism; active compounds read low. B-score at 10 µM. 1.3% of 310,000 active. AID 588676;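 active = calcium-response B-score plate-corrected more than 3 library SD below zero, starting fluorescence within 5 deviations, no agonist response on first addition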;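 note: peak minus trough fluorescence over baseline after final BAM8-22 challenge near maximal dose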
RGS4 inh = inhibitors of human RGS4. P49798. HEK293 M3R/RGS4 inducible, Fluo-4 calcium flux; active compounds read high; triggered by carbachol at its EC20. B-score at 10 µM. 0.45% of 310,000 active. AID 463165;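 active = B-score, a plate-corrected calcium signal, over three deviations above library mean, with baseline fluorescence within five deviations of library mean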;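 note: RGS4 expression induced by doxycycline in cells with stable M3 receptor; B-score is computed from the integrated fluorescence ratio over baseline after carbachol; higher B-score means a larger calcium signal and so more RGS4 inhibition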
Target sequence (P49798 whole entry, looked up): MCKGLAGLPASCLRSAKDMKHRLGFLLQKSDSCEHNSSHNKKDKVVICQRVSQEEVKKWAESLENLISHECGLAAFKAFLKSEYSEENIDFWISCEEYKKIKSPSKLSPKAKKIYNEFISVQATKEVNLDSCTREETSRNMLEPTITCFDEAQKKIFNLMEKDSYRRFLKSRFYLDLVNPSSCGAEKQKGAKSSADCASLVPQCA
RGS4 act = RGS4 potentiation or activation; HEK293 M3R/inducible RGS4, carbachol calcium flux Fluo4; active compounds read low; B-score at 10 µM; 0.92% of 310,000 active; AID 463111;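 active = B-score of the integrated calcium signal more than 4 SD below the library mean, with starting fluorescence not abnormally high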;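 note: negative B-score means reduced calcium response which marks RGS4 activation or potentiation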
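Material: Inducible-RGS4 HEK293 cells carrying M3 receptor; also added: carbachol at ECmax as muscarinic agonist stimulus; incubation: compound preincubation 20 min at room temperature before agonist; signal: Fluo4-AM (2 µM) calcium-flux fluorescence, kinetic read; measure: integrated calcium ratio converted to B score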
RGS4 inh valid = validation of RGS4 inhibitors; HEK293 M3R/RGS4, carbachol calcium Fluo-4 fluorescence; carbachol added at its EC20; 0 = buffer wells, 100 = carbachol control; 65% of 1,700 active; shares compounds with RGS4 inh; calcium response, % at 10 µM;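 active = duplicate-averaged calcium response above the buffer-only control mean plus 5 SD of those controls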;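 note: integrated fluorescence ratio F max minus min over baseline F0; higher response in RGS4-induced cells means RGS4 inhibition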
M3R Ca ctr = checks RGS4 inhibitor effects in non-induced HEK293 M3R cells; shares compounds with RGS4 inh; activity (percent), % at 10 µM; 20% of 1,900 active; carbachol calcium Fluo-4; submaximal (EC20) carbachol stimulus; buffer wells 0%, carbachol control wells 100%; call rule not given here;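 note: RGS4 induction absent so cells express M3R without RGS4; higher means more calcium signal and flags a non-specific hit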
M3R basal Ca ctr = signal in non-induced cells without carbachol, RGS4 inhibitor counter-screen. shares compounds with RGS4 inh. HEK293 M3R/RGS4 non-induced, Fluo-4 calcium, no carbachol; normalised: buffer wells 0%, carbachol wells 100%. calcium response (agonist-mode artifact), % at 10 µM. 22% of 1,900 active. AID 493001;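 active = duplicate-averaged calcium rise in uninduced cells above buffer wells' mean plus 5 SD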
Numbers stand for hits; n = inactive; x = no result shown. Most compounds without a hit are left out; they make up all but 3.5% or so of the library.

SMILES | MrgX1 PAM | MrgX1 ag | MrgX1 antag | RGS4 inh | RGS4 act | RGS4 inh valid | M3R Ca ctr | M3R basal Ca ctr
O=C(NNC(=O)c1cccc(S(=O)(=O)N2CCN(c3ccccc3)CC2)c1)c1ccc(Cl)cc1 | n | n | n | n | n | x | x | x
N#CC(C#N)=C1C=CC=CN1/C(=C\c1ccco1)C(=O)c1ccccc1 | n | n | n | x | x | x | x | x
Cc1oc2c(cc(NS(=O)(=O)c3ccc(F)cc3)c3ccccc32)c1C(=O)O | n | n | n | n | n | x | x | x
COC(=O)c1ccc(OC)c(CN2CCCN(Cc3cc(C)ccc3C)S2(=O)=O)c1 | n | n | n | n | n | x | x | x
Cn1cc(C(C[N+](=O)[O-])c2ccccc2)c2ccccc21 (configuration not stated) | n | n | n | n | n | x | x | x
COc1ccc(C2CC(c3cccs3)=NN2S(=O)(=O)c2ccc(C)cc2)cc1 (configuration not stated) | n | n | n | 6.22 | n | 17.0% | n | n
O=C(Nc1ccnn1C1CCN(C2CCOCC2)CC1)c1cccc(F)c1 | n | n | n | n | n | x | x | x
CCOc1cc(-c2cc(-c3ccc(C)o3)nc(N)c2C#N)ccc1O | n | n | n | n | n | x | x | x
Cc1cc(N2CCN(c3ccccc3)CC2)nc(-c2ccccc2)n1 | n | n | n | n | n | x | x | x
O=C(CC1C(=O)NCCN1C(=O)Nc1ccccc1)Nc1cc(Cl)cc(Cl)c1 (configuration not stated) | n | n | n | 6.1 | n | 23% | n | n
CCOC(=O)/C(C#N)=C/c1cn(CCC(=O)O)nc1-c1cccc(Cl)c1 | n | n | n | 4.74 | n | n | n | n
Cc1nc(-c2ccccc2)sc1C(=O)/C=C/c1ccc(Cl)cc1 | n | n | n | 12 | n | 7.5% | 30% | 16%
COc1cc(C2C3=C(CCCC3=O)Nc3ccc4ncccc4c32)ccc1O (configuration not stated) | n | n | n | n | n | x | x | x
CCn1cc(-c2nnnn2-c2ccc(Cl)cc2)c(=O)c2ccccc21 | n | n | n | n | n | x | x | x
COc1ccc2cc(-c3[nH]ncc3CN3CCCN(c4ccccc4)CC3)ccc2c1 | n | n | n | 5.55 | n | 20.5% | 40.5% | n
CCOC(=O)C1CCN(c2cc3c(cc2NC(=O)c2ccc(OC)c(OC)c2)n(C)c(=O)n3C)CC1 | n | n | n | n | n | x | x | x
CCOC(=O)c1ccc(N(CC(=O)NC2CCCCC2)C(=O)CNC(=O)c2ccco2)cc1 | n | n | n | n | n | x | x | x
COC(=O)c1ccc(CNC(=O)C23CC4CC(CC(C4)C2)C3)cc1 | n | n | n | n | n | x | x | x
COc1ccc(C2=NN(CN3C(=O)C(=O)c4ccccc43)C(c3ccc(Br)cc3)C2)cc1 (configuration not stated) | n | n | n | 11.3 | n | 38.5% | 42.5% | n
Cc1ccc(S(=O)(=O)NCCN2CCOCC2)s1 | n | n | n | n | n | x | x | x
COc1ccc(C2=NN(CN3C(=O)C(=O)c4ccccc43)C(c3ccc(C)cc3)C2)cc1 (configuration not stated) | n | n | n | 6.74 | n | 18.5% | n | n
Cc1cc(C(=O)NCC(c2ccco2)N(C)C)ccc1[N+](=O)[O-] (configuration not stated) | n | n | n | n | n | x | x | x
CCCCC1=CC2=C(c3ccco3)C(=O)C(C)(OC(=O)c3ccc(OC)cc3)C(=O)C2=CN1CC1CC1 (configuration not stated) | n | n | n | n | n | n | n | n
COc1ccc(C2=NN(CN3C(=O)C(=O)c4ccccc43)C(c3ccc(OC)cc3)C2)cc1 (configuration not stated) | n | n | n | n | n | x | 35.0% | n
CC1=NN(c2cccc(C(=O)O)c2)C(=O)/C1=C\C=C/c1ccccc1 | x | x | x | 34.3 | n | 80.0% | 59.0% | n
SMILES | MrgX1 PAM | MrgX1 ag | MrgX1 antag | RGS4 inh | RGS4 act | RGS4 inh valid | M3R Ca ctr | M3R basal Ca ctr
COc1ccc(/C=C2/SC(=S)N(Cc3ccccc3)C2=O)cc1O | n | n | n | 5 | n | 24% | n | 20%
O=C(C[n+]1cc(-c2ccc(Cl)cc2)n2c1CCCCC2)c1ccccc1 | n | n | n | n | n | x | x | x
CC(C)N1C(=O)S/C(=C/c2ccccc2OCc2ccc(C(=O)O)cc2)C1=O | n | n | n | n | n | n | n | n
Cc1ccc(-c2nc3ccccc3nc2-c2ccccc2)cc1 | n | n | n | n | n | x | x | x
O=C(Nc1nc(-c2ccc(Cl)s2)cs1)c1cccs1 | n | n | n | n | n | x | x | x
Clc1ccc(CONc2ncnc3nonc23)c(Cl)c1 | n | n | n | n | n | x | x | x
COc1ccc(NS(=O)(=O)c2ccc(Cl)c(N)c2)cc1Br | n | n | n | 8.6 | n | 15% | 32% | n
CC(C)C(=O)c1ccc(O)c(O)c1 | n | n | n | n | n | x | x | x
COc1ccccc1N(CC(=O)NCCSCc1ccccc1Cl)S(C)(=O)=O | n | n | n | n | n | x | x | x
O=C(O)C1(S(=O)(=O)c2ccc(Cl)cc2)CCC1 | n | n | n | n | n | x | x | x
Cc1ccc(Nc2c(-c3ccc(C)o3)nc3cnccn23)cc1 | n | n | n | n | n | n | n | n
CN(CC(=O)NC(=O)NC(C)(C)C)CC(=O)Nc1ccccc1Cl | n | n | n | n | n | x | x | x
Nc1cccn2c(-c3ccc(Cl)c(Cl)c3)cnc12 | n | n | n | 12 | n | 7.5% | n | n
CCOC(=O)c1c(C)[nH]c(C)c1C(=O)CSc1nc2ccccc2c(=O)n1-c1ccccc1C | n | n | n | n | n | x | x | x
CCOC(=O)c1c(C)oc2c1cc(NS(=O)(=O)c1ccc(C(=O)O)cc1)c1ccccc12 | n | n | n | n | n | x | n | n
CCCn1c2ccccc2c2cnn(CC(=O)N3CCN(C4CCCCC4)CC3)c(=O)c21 | n | n | n | n | n | x | x | x
COc1ccc(OC)c(C2CC(c3c(-c4ccccc4)c4cc(Cl)ccc4[nH]c3=O)=NN2S(C)(=O)=O)c1 (configuration not stated) | n | n | n | n | n | x | 49% | 36%
Cc1ccc(-c2nc3c(c(=O)[nH]c(=O)n3Cc3ccccc3)n2Cc2ccccc2)o1 | x | x | x | 8.2 | n | 24% | n | 7.0%
C=CCNc1nnc(SC2CC(=O)N(c3ccc(OCCC)cc3)C2=O)s1 (configuration not stated) | n | n | n | n | n | n | n | n
O=Cc1s/c(=N\S(=O)(=O)c2ccccc2)n(CCCCl)c1Cl | x | x | x | 5.36 | n | 9.0% | n | 19.5%
COc1ccc(Nc2nc(NC(C)(C)C)nc(N3CCCC3)n2)c(OC)c1 | n | n | n | n | n | n | n | n
